Assay results from different studies.
Each line is one published result; the experiments were not run side by side.
Observed: cell growth or viability

| Compound | cell line | test | setting | CC50 [µM] |
| --- | --- | --- | --- | --- |
| CCOC(=O)c1csc(NN=C(C)c2ccccc2)n1 | LLC-MK2 | MTT | 96 h, pH 7.2 | 292 |
| Cc1cn([C@H]2C[C@H](N=[N+]=[N-])[C@@H](CO)O2)c(=O)[nH]c1=O | Caco-2 | crystal violet | 72 h | 56.1 |
| CN1CCc2c(c3ccccc3n2Cc2ccc(C(=O)NO)cc2)C1 | LLC-MK2 | MTS | 48 h | > 20 |
| Cc1cc2ccccc2n1CCNC(=O)c1ccc(N2CCOCC2)c(F)c1 | C6 glioma |  |  | < 500 |
| CCC[C@H](NC(=O)[C@H](CC1CCCCC1)NC(=O)[C@@H](NC(=O)CC12CC3CC(CC(C3)C1)C2)C(C)(C)C)C(=O)C(=O)NC1CC1 | RD | neutral red |  | < 2 |
| CCOC(=O)c1csc(NN=Cc2cccc(OC)c2)n1 | LLC-MK2 | MTT | 96 h, pH 7.2 | 641 |
| O=c1[nH]cc(F)c(=O)[nH]1 | Caco-2 | crystal violet | 72 h | 390 |
| CCc1nc(-c2cnc3ccc(-c4ccccc4N)cc3c2)no1 | RD | ATP luminescence | 72 h | 21 |
| CCOC(=O)CC1SC(=NN=C2CCCc3ccccc32)NC1=O (centres unmarked) | LLC-MK2 | MTT | 96 h, pH 7.2 | 280 |
| O=C(CCCCCCC(=O)Nc1ccccc1)NO | LLC-MK2 | MTS | 48 h | 5.94 |
| CCOC(=O)CC1SC(=NN=Cc2cccc(O)c2)NC1=O (centres unmarked) | LLC-MK2 | MTT | 96 h, pH 7.2 | 614 |
| CCC[C@H](NC(=O)[C@@H](NC(=O)[C@@H](NC(=O)CC12CC3CC(CC(C3)C1)C2)C(C)(C)C)C1CCCCC1)C(=O)C(=O)NC1CC1 | RD | neutral red |  | < 2 |
| CCOC(=O)c1cnc2ccc(-c3ccc(C(C)C)cc3)cc2c1 | RD | ATP luminescence | 72 h | > 2.5 |
| CCN(CC)c1ccc(C(=O)NCCc2c(C)[nH]c3ccccc23)cc1 | C6 glioma |  |  | < 500 |
